Twelve molecules from ChEMBL document CHEMBL1136261, “Novel inhibitors of neuronal nitric oxide synthase with potent antioxidant properties” (Bioorg Med Chem Lett, 2003) can be followed below.

Test [1] has as its target T1, Nitric oxide synthase 1 (Rattus norvegicus, UniProt P29476). Description: Inhibitory concentration tested against neuronal nitric oxide synthase (nNOS ) from rat cerebellum; Not active. The test is classed as tissue-based. Summed up:
(§1)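 NOS activity measured as enzymatic conversion of [3H]L-arginine into [3H]L-citrulline; inhibition taken as the reduction of this conversion. Both constitutive isoforms (neuronal and endothelial) were assayed, and the nNOS/eNOS selectivity was calculated from the two results.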

Test [2] has as its target T2, Nitric oxide synthase 3 (Bos taurus, UniProt P29473).
T2 sequence (P29473 whole entry): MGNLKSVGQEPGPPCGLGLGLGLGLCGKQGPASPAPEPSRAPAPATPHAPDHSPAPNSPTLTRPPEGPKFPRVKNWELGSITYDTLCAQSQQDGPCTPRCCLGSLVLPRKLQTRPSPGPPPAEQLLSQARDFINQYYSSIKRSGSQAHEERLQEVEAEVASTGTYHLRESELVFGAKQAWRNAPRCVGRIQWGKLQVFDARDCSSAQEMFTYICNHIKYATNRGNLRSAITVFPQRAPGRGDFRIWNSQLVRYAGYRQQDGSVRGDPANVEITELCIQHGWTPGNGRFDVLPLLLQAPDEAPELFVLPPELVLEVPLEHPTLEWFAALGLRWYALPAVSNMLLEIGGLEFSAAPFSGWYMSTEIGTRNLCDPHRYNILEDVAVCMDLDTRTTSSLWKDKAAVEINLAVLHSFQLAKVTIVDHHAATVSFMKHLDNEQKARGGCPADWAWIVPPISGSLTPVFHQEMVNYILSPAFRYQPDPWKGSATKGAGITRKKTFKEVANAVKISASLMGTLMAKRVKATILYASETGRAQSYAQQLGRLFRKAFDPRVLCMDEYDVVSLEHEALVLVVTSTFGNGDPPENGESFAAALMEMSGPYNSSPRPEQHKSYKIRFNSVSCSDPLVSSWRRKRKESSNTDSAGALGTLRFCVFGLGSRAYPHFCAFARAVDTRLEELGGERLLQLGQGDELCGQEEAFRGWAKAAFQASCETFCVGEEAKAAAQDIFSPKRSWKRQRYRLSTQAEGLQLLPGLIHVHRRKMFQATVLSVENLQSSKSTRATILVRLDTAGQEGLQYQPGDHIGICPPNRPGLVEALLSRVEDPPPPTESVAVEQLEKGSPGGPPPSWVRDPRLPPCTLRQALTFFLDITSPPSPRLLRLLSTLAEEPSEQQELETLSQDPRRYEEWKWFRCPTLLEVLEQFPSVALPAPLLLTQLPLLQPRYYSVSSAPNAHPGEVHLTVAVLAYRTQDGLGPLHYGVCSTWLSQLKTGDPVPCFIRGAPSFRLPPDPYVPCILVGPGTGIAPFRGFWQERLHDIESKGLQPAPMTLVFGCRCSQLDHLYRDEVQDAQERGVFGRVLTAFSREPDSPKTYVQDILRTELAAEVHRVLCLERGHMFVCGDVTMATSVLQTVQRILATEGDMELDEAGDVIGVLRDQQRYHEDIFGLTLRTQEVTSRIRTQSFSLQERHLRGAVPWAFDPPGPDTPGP
Description: Inhibitory concentration tested against bovine endothelial nitric oxide synthase (eNOS); Not active. The procedure, abridged: as §1

For test [3], the species on record is Rattus norvegicus. The test can be described thus: Antioxidant potency of compound was assessed for their ability to inhibit [Fe2+] induced lipid peroxidation in rat brain microsomes. It is filed as functional.
Test [4] addresses T1, Nitric oxide synthase 1. Description: Inhibitory concentration tested against neuronal nitric oxide synthase (nNOS ) from rat cerebellum. The test is classed as tissue-based.
The target of test [5] is T2, Nitric oxide synthase 3. Description: Inhibitory concentration tested against bovine endothelial nitric oxide synthase (eNOS). The procedure, abridged:
as §1

For test [6], the target named is T3, Nitric oxide synthase 3 (Bos taurus) (UniProt P29473).
T3 sequence (whole entry): T2 sequence (P29473 whole entry)
The test can be described thus: Selectivity ratio for inhibition of Endothelial Nitric oxide synthase to that of Neuronal Nitric oxide synthase in rat. Summed up:
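Ratio of inhibitory activity on the two constitutive NOS isoforms, eNOS and nNOS. Inhibition on each isoform was measured as the effect on NOS conversion of [3H]L-arginine to [3H]L-citrulline.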

For test [7], the species on record is Rattus norvegicus. Description: Antioxidant potency of compound was assessed for their ability to inhibit [Fe2+] induced lipid peroxidation in rat brain microsomes; Not active. The test is classed as functional.

The IC50 is the point on the concentration scale where inhibition reaches its midpoint. A lower IC50 goes with greater potency in that assay.

T1 sequence (P29476 whole entry, canonical isoform): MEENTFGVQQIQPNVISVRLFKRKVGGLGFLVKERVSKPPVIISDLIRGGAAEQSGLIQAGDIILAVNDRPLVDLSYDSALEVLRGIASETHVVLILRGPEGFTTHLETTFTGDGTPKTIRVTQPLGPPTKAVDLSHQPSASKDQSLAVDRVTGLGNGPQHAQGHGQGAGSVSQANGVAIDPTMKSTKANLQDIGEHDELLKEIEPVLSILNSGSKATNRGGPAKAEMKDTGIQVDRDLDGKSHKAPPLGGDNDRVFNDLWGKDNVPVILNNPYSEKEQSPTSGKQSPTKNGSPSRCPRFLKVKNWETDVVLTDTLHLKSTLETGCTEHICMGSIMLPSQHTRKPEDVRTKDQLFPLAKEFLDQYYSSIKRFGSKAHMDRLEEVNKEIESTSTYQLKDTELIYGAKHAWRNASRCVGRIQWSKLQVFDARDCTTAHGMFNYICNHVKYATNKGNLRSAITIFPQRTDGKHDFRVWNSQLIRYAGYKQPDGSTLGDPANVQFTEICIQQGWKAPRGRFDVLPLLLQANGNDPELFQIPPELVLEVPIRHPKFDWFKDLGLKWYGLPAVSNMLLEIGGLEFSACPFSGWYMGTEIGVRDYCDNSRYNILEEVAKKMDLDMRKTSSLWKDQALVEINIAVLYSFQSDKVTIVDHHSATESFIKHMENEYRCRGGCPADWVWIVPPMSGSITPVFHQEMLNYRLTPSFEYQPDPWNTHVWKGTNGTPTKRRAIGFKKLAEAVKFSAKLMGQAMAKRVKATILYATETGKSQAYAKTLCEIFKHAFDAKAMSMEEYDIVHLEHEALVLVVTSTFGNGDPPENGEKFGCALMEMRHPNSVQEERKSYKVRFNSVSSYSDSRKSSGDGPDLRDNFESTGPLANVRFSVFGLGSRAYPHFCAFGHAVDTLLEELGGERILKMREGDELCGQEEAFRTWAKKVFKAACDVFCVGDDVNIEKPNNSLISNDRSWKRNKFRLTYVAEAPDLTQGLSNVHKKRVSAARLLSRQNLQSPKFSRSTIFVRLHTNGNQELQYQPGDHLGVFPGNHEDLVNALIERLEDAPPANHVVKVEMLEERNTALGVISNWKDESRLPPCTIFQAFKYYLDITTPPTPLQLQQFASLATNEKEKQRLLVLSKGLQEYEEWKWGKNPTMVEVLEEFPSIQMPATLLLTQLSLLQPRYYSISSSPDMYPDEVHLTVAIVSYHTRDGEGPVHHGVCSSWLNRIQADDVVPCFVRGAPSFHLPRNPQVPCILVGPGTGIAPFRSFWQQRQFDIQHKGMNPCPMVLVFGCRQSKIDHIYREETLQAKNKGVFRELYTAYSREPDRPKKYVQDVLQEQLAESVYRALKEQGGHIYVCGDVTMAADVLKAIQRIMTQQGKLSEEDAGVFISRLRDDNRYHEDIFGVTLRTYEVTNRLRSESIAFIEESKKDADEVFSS

`Cc1cc(C(C)(C)C)c(O)c(C(C)(C)C)c1` [BUTYLATED HYDROXYTOLUENE]: the 50% inhibitory concentration (IC50) entry is “Not Active” at Nitric oxide synthase 1 [1], “Not Active” on Nitric oxide synthase 3 [2] and 32500 nM in the test listed under Rattus norvegicus [3].
Consider `CC(C)(C)c1cc(CCNCc2cccc(N=C(N)c3cccs3)c2)cc(C(C)(C)C)c1O`, for which the IC50 came to 1400 nM at Nitric oxide synthase 1 [4] and 15.5 µM against Nitric oxide synthase 3 [5].
Take `CC(C)(C)c1cc(CNCc2cccc(NC(=N)c3cccs3)c2)cc(C(C)(C)C)c1O`: the half-maximal inhibitory concentration (IC50) came out at 1600 nM against Nitric oxide synthase 1 [4], 15.7 µM against Nitric oxide synthase 3 [5] and 4900 nM in the test filed under Rattus norvegicus [3]. Further, the Selectivity ratio in test [6] is 9.8.
Regarding `N/C(=N/c1ccc(N)cc1)c1cccs1`, the concentration for half-maximal inhibition (IC50) is 18000 nM against Nitric oxide synthase 1 [4] and more than 100 µM against Nitric oxide synthase 3 [5]. In test [6], the Selectivity ratio was more than 5.5.
For the molecule `Cl.Cl.Cl.N=C(Nc1ccc(CCNCc2cccc(Cl)c2)cc1)c1cccs1`, the IC50 entry in the test filed under Rattus norvegicus [7] is “Not Active”; on Nitric oxide synthase 1 [4], 120 nM; against Nitric oxide synthase 3 [5], 7.2 µM. For the same molecule, in test [6], the Selectivity ratio was determined as 60.
Molecule `CC(C)(C)c1cc(CCNCc2cccc(NC(=N)c3cccs3)c2)cc(C(C)(C)C)c1O` displayed a 50% inhibitory concentration (IC50) in the test filed under Rattus norvegicus [3] of 2400 nM. The Selectivity ratio in test [6] stood at 11.1.
On to `N=C(Nc1cccc(CN)c1)c1cccs1`, for which the figures for the half-maximal inhibitory concentration (IC50) at Nitric oxide synthase 1 [4] and on Nitric oxide synthase 3 [5] were 50 nM and 24.2 µM, respectively. Moreover, the Selectivity ratio in test [6] was 484.
Turning to `CC(C)c1cc(CCCNCc2cccc(NC(=N)c3cccs3)c2)cc(C(C)C)c1O`, the IC50 at Nitric oxide synthase 1 [4] amounted to 120 nM; on Nitric oxide synthase 3 [5], 8.1 µM; in the test filed under Rattus norvegicus [3], 400 nM. The Selectivity ratio in test [6] worked out at 67.5.
As for `N=C(Nc1ccc(CN)cc1)c1cccs1`, the 50% inhibitory concentration (IC50) at Nitric oxide synthase 1 [4] was 200 nM; at Nitric oxide synthase 3 [5] it was 37.1 µM. Besides, the Selectivity ratio in test [6] amounted to 195.
`CC(C)(C)c1cc(CCCNCc2cccc(NC(=N)c3cccs3)c2)cc(C(C)(C)C)c1O`: the half-inhibitory concentration (IC50) on Nitric oxide synthase 1 [4] amounted to 470 nM; at Nitric oxide synthase 3 [5] it was 4.9 µM; in the test filed under Rattus norvegicus [3], 400 nM. The Selectivity ratio in test [6] came to 10.4.
As to `N=C(Nc1ccccc1)c1cccs1`, the IC50 is 2200 nM on Nitric oxide synthase 1 [4] and 13.9 µM against Nitric oxide synthase 3 [5]. In test [6], the Selectivity ratio came out at 6.3.
On the same counts, the results for `N=C(Nc1ccc(CCN)cc1)c1cccs1` are 80 nM, 25 µM and 312.
